Results pooled from the literature.
Target: Eukaryotic elongation factor 2 kinase (EEF2K, Homo sapiens, UniProt O00418)

Cn1c2c(c3ccc(Cl)c(Cl)c31)C(C#N)C1(CCCC1)NC2=O (stereo not drawn) — ΔTm (thermal stability, DSF; 10 µM): 0 °C
FC(F)(F)Oc1cccc(-c2cnc3ccc(-c4ccncc4)nn23)c1 — activity vs control (enzyme activity, inhibitor, radiometric; 1 µM): 99%
Cn1c(=O)n(-c2ccc(C(C)(C)C#N)cc2)c2c3cc(-c4cnc5ccccc5c4)ccc3ncc21 — remaining activity (enzyme activity, inhibitor; 10 µM): 110%
CCN(CC)CCNC(=O)c1c(C)[nH]c(/C=C2\C(=O)Nc3ccc(F)cc32)c1C — inhibition (enzyme activity, inhibitor; 10 µM): -4%
COc1cc2nccc(Oc3ccc(NC(=O)c4c5n(n(-c6ccc(F)cc6)c4=O)CCCC5)cc3)c2cc1OC — inhibition (enzyme activity, inhibitor; 0.1 µM): 8%
Nc1nc(Nc2ccccc2)sc1C(=O)c1c(F)cccc1F — remaining activity (enzyme activity, inhibitor; 10 µM): 95%
CC1(C)NC(=O)c2[nH]c3c(Cl)c(Cl)ccc3c2C1C#N (stereo not drawn) — ΔTm (thermal stability, DSF; 10 µM): -0.3 °C
Cc1ccc(Nc2nccc(N(C)c3ccc4c(C)n(C)nc4c3)n2)cc1S(N)(=O)=O — inhibition (enzyme activity, inhibitor; 10 µM): -10%
CNc1cc(Oc2cc(C(=O)Nc3cc(N4CCN(C)CC4)cc(C(F)(F)F)c3)ccc2C)ncn1 — inhibition (target engagement in cells, inhibitor, chemoproteomics; Huh-7; 1 µM): -99.1%
COc1cc(Nc2cnc(C#N)c(O[C@H](C)CN(C)C)n2)ncc1-c1cnn(C)c1 — remaining activity (enzyme activity, inhibitor, radiometric; 10 µM): 87%
CCN1CCN(Cc2ccc(NC(=O)c3ccc(C)c(Oc4ccnc5[nH]ccc45)c3)cc2C(F)(F)F)CC1 — inhibition (target engagement in cells, inhibitor, chemoproteomics; A-375; 0.5 µM): 0.084%
COc1cc(Cl)c(C(=O)N[C@@H](CN[C@H]2CC[C@@H](N)CC2)Cc2ccc(C#N)cc2)cc1-c1ccc(CN[C@H](C)c2ccc(C)cc2)o1 — remaining activity (enzyme activity, inhibitor; 1 µM): 80%
COc1cc2ncnc(Nc3ccc(Oc4ccccc4)cc3C)c2cc1OC — inhibition (enzyme activity, inhibitor; 1 µM): 2%
CC/C(=N\NC(=O)NCc1cccc(O)c1)c1ccc(O)c(C)c1O — inhibition (enzyme activity, inhibitor; 0.1 µM): 1.1%
CCN(CC)c1ccc(C2=NNC(=O)CC2C)cc1[N+](=O)[O-] (stereo not drawn) — remaining activity (enzyme activity, inhibitor; 10 µM): 95%
CN1CCC2(CC1)NC(=O)c1c(c3ccc(Cl)c(Cl)c3n1C)C2C#N (racemic) — ΔTm (thermal stability, DSF; 10 µM): -0.1 °C
COc1cc(/C=C/C(=O)CC(=O)/C=C/c2ccc(O)c(OC)c2)ccc1O — activity vs control (enzyme activity, inhibitor; 1 µM): 98%
Cc1cnc(NC2CCOCC2)nc1-n1cnc(C(=O)NC(CN)c2cc(F)cc(Cl)c2)c1 (stereo not drawn) — remaining activity (enzyme activity, inhibitor, radiometric; 1 µM): 108%
CNC(=O)c1cc(Oc2ccc(NC(=O)Nc3ccc(Cl)c(C(F)(F)F)c3)cc2)ccn1 — inhibition (enzyme activity, inhibitor; 10 µM): -8%
Cn1c2c(c3ccc(Cl)c(Cl)c31)C(C#N)C(C)(C)NC2=O (stereo not drawn) — ΔTm (thermal stability, DSF; 10 µM): -0.5 °C
Cc1cc(NC(=O)c2cccc3cc(-c4cccc5[nH]nc(N)c45)ccc23)ccc1F — activity vs control (enzyme activity, inhibitor; 0.1 µM): 103%
Cn1c2c(Cl)c(Cl)ccc2c2cc[nH]c(=O)c21 — ΔTm (thermal stability, DSF; 10 µM): -0.3 °C
CN(c1ncccc1CNc1nc(Nc2ccc3c(c2)CC(=O)N3)ncc1C(F)(F)F)S(C)(=O)=O — inhibition (enzyme activity, inhibitor; 1 µM): 0%
CC(C)(C)c1nc2c(s1)c1nc(N)ncc1c1ccc(NS(=O)(=O)c3c(F)cccc3F)c(F)c12 — remaining activity (enzyme activity, inhibitor, radiometric; 1 µM): 88%
